In ChEMBL document CHEMBL1134385, “Flexible estrogen receptor modulators: design, synthesis, and antagonistic effects in human MCF-7 breast cancer cells” (J Med Chem, 2001) one finds IC50 and Ki data, which are given here for one compound.

Molecules are shown by their SMILES.

The subject of one assay is MCF7. Description: Antiproliferative activity against Human MCF-7 Breast cancer cell line in vitro. The assay is classed as functional, cell-based. The procedure, abridged: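 MCF-7 cells grown in Eagle's MEM with 10% fetal calf serum and 1% nonessential amino acids, 5% CO2. Seeded at 1.5×10^4 per well, 24 h at 37 °C, then dosed from ethanol stocks over 1 nM-100 μM (vehicle 1% v/v) for 72 h. MTT at 1 mg/mL final, 2 h in the dark, DMSO solubilization, A570. Viability relative to vehicle control; IC50 from triplicate means.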

Another assay addresses Estrogen receptor (Homo sapiens, UniProt Q92731+P03372). Description: Binding affinity for estrogen receptor. The format is protein assay.

As to `CC/C(=C(\Cc1ccccc1)c1ccc(OCN(C)C)cc1)c1ccccc1`, the IC50 in the assay on MCF7 was 21.7 µM. This compound registered a Ki on Estrogen receptor of 503 nM.
